The target in assay [1] is T1, P2X purinoceptor 7 (Homo sapiens) (UniProt Q99572).
T1 sequence (whole entry): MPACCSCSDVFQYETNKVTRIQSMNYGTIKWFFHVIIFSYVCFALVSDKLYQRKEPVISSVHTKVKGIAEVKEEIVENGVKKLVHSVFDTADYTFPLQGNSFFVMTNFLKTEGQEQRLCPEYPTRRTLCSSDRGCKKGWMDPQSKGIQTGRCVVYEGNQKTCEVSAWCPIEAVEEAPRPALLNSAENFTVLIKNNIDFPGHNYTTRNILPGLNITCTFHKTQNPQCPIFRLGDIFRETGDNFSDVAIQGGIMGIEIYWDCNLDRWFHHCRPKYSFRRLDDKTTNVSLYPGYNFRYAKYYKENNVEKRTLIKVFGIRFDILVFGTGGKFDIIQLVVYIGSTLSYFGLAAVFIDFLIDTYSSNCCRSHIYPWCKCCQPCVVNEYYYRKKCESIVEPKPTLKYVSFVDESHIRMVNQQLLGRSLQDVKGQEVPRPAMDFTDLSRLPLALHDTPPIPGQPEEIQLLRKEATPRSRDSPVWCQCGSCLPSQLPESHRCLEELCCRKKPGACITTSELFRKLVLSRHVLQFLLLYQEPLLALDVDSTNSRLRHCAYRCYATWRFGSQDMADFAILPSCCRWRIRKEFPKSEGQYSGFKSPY
As to the kind of experiment: Antagonist activity at P2X7 receptor in LPS/IFN-gamma-differentiated human THP1 cells assessed as inhibition of BzATP-induced IL-1beta release at 1 uM preincubated for 30 mins followed by BzATP induction measured after 30 mins by ELISA relative to control. It is filed as cell-based. The following applies: THP-1. Put shortly:
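LPS-primed THP-1 human monocytes were stimulated with BzATP, and IL-1β release was measured by ELISA. Test compound was given at a single concentration of 1 µM, and results are expressed as percent inhibition of BzATP-induced IL-1β release.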

In assay [2] the target is T2, P2X purinoceptor 1 (Mus musculus) (UniProt P51576).
T2 sequence (whole entry): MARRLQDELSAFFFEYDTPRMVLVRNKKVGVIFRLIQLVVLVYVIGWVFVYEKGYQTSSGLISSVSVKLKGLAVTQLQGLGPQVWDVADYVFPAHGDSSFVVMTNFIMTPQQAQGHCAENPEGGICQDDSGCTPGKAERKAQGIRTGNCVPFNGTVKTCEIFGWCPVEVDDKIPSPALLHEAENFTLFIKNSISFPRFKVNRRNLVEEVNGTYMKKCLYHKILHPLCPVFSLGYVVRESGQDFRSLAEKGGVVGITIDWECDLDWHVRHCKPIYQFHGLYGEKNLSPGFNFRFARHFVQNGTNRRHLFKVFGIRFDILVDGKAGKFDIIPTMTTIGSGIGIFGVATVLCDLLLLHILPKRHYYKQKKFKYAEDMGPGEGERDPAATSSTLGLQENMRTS
The experiment in a line: Antagonist activity at recombinant mouse P2X1 receptor overexpressed in Xenopus oocytes assessed as inhibition of ATP-induced ion current at 10 uM preincubated for 20 mins followed by ATP induction by two-electrode voltage clamping method relative to control. It counts as cell-based. The gist of the method: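 Two-electrode voltage clamp on Xenopus oocytes expressing the receptor after cRNA microinjection. Current was evoked by 2 µM ATP, with test compound at 10 µM.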
A general note: Two-electrode voltage clamp holds a large cell at a set potential and records current.

Assay [3] deals with T3, P2X purinoceptor 7 (Rattus norvegicus) (UniProt Q64663).
T3 sequence (whole entry): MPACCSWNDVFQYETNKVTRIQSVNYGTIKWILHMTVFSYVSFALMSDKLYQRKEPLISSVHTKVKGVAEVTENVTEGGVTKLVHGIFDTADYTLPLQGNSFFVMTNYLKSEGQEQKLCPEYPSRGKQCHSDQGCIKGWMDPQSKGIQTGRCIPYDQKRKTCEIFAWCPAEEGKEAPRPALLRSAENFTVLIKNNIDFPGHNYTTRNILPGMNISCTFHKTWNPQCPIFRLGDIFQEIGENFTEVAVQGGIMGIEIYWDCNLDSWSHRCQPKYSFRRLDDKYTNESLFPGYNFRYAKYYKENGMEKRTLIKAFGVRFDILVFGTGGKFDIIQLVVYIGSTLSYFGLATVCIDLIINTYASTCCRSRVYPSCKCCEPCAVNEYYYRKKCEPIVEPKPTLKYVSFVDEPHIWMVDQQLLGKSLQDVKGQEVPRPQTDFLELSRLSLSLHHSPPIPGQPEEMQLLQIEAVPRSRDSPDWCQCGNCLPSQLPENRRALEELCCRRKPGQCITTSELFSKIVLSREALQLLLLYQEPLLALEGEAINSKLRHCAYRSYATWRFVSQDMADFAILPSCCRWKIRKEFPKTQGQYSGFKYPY
The experiment in a line: Antagonist activity at P2X7 receptor in neuropathic rat dorsal horn assessed as inhibition of long term potentiation-induced neropathic pain at 20 uM relative to control. The following applies: Dorsal horn of spinal cord. The gist of the method: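 Ex vivo spinal cord preparation: LTP-induced pain signalling recorded in the dorsal horn of neuropathic rats. Pregabalin served as the positive control.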

Assay [4] has as its system Mus musculus. The experiment in a line: Antiarthritic activity in CII-induced DBA/1J mouse arthritic model assessed as decrease in chronic inflammation at 50 mg/kg, ip measured 10 days post second CII booster by Hematoxylin and eosin staining relative to CII-treated control. It is filed as functional, organism-based. Set-up: dose 50 mg/kg. The gist of the method: (§1)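 Mouse type II collagen-induced arthritis; 50 mg/kg dosed by injection. Ankle histology was scored as cumulative arthritis injury scores against the vehicle-treated CII group.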

Assay [5] deals with Mus musculus. As to the kind of experiment: Antiarthritic activity in CII-induced DBA/1J mouse arthritic model assessed as decrease in abcess formation at 50 mg/kg, ip measured 10 days post second CII booster by Hematoxylin and eosin staining relative to CII-treated control. It counts as functional, organism-based. Set-up: dose 50 mg/kg. The gist of the method:
as §1

In assay [6] the test system is Mus musculus. As to the kind of experiment: Antiarthritic activity in CII-induced DBA/1J mouse arthritic model assessed as decrease in periarticular erosion at 50 mg/kg, ip measured 10 days post second CII booster by Hematoxylin and eosin staining relative to CII-treated control. It counts as functional, organism-based. Set-up: dose 50 mg/kg. Put shortly: as §1
For assay [7], the system named is Mus musculus. The experiment in a line: Downregulation of COX-2 expression in ankle tissue of CII-induced DBA/1J mouse arthritic model at 25 to 50 mg/kg, ip measured 10 days post second CII booster by immunoblot analysis. It is filed as functional, organism-based. Background: In western blotting, separated proteins are transferred to a membrane and probed.
For assay [8], the system named is Mus musculus. The experiment in a line: Downregulation of iNOS expression in ankle tissue of CII-induced DBA/1J mouse arthritic model at 25 to 50 mg/kg, ip measured 10 days post second CII booster by immunoblot analysis. It counts as functional, organism-based.
In assay [9] the target is T1, P2X purinoceptor 7 (Homo sapiens). As to the kind of experiment: Competitive antagonist activity at recombinant human P2X7 receptor expressed in HEK293 cells assessed as inhibition of BzATP-induced intracellular ethidium bromide uptake at 0.1 to 1 uM after 2 hrs by fluorescence assay in presence of BzATP. It is filed as cell-based. The gist of the method:
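HEK293 cells stably expressing recombinant human P2X7 were stimulated with BzATP, and ethidium ion accumulation was read as the measure of pore activity.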

Active and inactive are the calls of the source. No cut-off for these calls is given here.

In general, inhibition refers to how much of the control response was suppressed. As to `O=C1NC(=O)N(C2CCN(C(=O)c3ccc(Cl)c(C(F)(F)F)c3)CC2)C1Cc1ccc(OS(=O)(=O)c2cccc3cnccc23)cc1` (racemic), the results for the inhibition in assay [1], in assay [2] and in [3] were above 95%, 16% and 76%, respectively. The result in the assay with Mus musculus [4], in the assay on Mus musculus [5], with Mus musculus [6], in the assay with Mus musculus [7] and in the assay with Mus musculus [8] was Active. Besides, the inhibition entry in [9] is “Active”.

(Values after ChEMBL document CHEMBL3414458, “Discovery of novel 2,5-dioxoimidazolidine-based P2X(7) receptor antagonists as constrained analogues of KN62” (J Med Chem, 2015).)
